Source: publication PMC5472370 (ACS Omega, 2017)

Columns and labels:
[1] = biological target: T1, mature BACE1 ectodomain (Homo sapiens, UniProt P56817); assay: SPR competition with OM99-2; conditions: binding before and after OM99-2 injection, pH 4.5
Outline: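 Run at pH 4.5 on immobilized wild-type ectodomain: 10 mM NaOAc, 150 mM NaCl, 0.05% Tween 20, 5% DMSO, 25 °C. Fragments injected before and after an injection of the peptide inhibitor OM99-2; binding responses compared. Concentration series 0.03, 0.06, 0.13, 0.25 and 0.50 mM.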

[2] = biological target: BACE1 D32N mutant (Homo sapiens, UniProt P56817, D93N); assay: SPR binding to BACE1 D32N mutant; conditions: BACE1 D32N catalytic-site mutant
Chain of BACE1 D32N mutant (P56817 46-454 D93N): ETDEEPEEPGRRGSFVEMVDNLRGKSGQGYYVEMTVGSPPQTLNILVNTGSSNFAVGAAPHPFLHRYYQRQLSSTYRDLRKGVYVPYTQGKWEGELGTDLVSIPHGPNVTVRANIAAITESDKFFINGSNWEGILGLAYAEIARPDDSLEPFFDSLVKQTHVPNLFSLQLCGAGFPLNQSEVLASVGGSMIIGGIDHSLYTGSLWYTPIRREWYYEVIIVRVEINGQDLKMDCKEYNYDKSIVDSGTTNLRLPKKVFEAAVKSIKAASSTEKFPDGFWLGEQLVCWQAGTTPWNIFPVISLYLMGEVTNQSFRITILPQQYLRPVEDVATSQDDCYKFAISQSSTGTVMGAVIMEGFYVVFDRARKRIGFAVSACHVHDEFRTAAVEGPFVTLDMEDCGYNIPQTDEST
Outline: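 Catalytic-site D32N ectodomain (residues −16 to 393, C-terminal His- plus StrepII-tag), expressed in and purified from E. coli. Amine-coupled to a CM7 chip and run under conditions similar to wild type: 25 °C, 30 s injections at 30 µL/min, DMSO solvent correction. Concentration series 0.03, 0.06, 0.13, 0.25 and 0.50 mM.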

[3] = biological target: T1, mature BACE1 ectodomain; assay: WaterLOGSY ligand-observed NMR binding; conditions: 30-fold excess of ligand, performed once
Outline: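 Ligand-observed NMR on 5 µM mature ectodomain with 0.15 mM ligand (1:30 protein/ligand, ligand from 100 mM DMSO-d6 stock) and D2O added. Recorded at 27 °C on a 600 MHz spectrometer with cryoprobe. Both 1D 1H and WaterLOGSY spectra acquired: 32K points, 14 ppm sweep width, 128 scans. Run at physiological pH, then repeated at acidic pH.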

[4] = biological target: T1, mature BACE1 ectodomain; assay: SPR binding to immobilized WT BACE1
Outline: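 Mature ectodomain and a neutravidin reference were amine-coupled on CM7 chips; runs at 25 °C. Running buffers: HBS-N pH 7.4, or 10 mM NaOAc pH 4.5 with 150 mM NaCl; both with 0.05% Tween 20 and 5% DMSO. Injections 30 s at 30 µL/min, with DMSO correction over 2.5–6.5%. Screened at 0.25 mM in duplicate (forward and reverse order) against BACE1, neutravidin and a blank spot. Top 10% retested over 0.03–0.500 mM (8 points, 1.5-fold).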

T1 sequence (P56817 46-454 limits assumed): as the sequence (P56817 46-454 D93N) above, with N48D counted along it

| SMILES | SPR OM99-2 competition [1] | SPR D32N binding [2] | WaterLOGSY signal at pH 4.5 ([3]; pH 4.5) | SPR binding to WT BACE1 (mature BACE1 ectodomain) ([4]; pH not stated) | WaterLOGSY signal at pH 7.5 [3] | SPR binding at pH 4.5 ([4]; WT BACE1, pH 4.5) |
| --- | --- | --- | --- | --- | --- | --- |
| CC1(c2ccccc2)COCC(N)=N1 (centres unmarked) [Compound 14, 5-Methyl-5-phenyl-2,6-dihydro-1,4-oxazin-3-amine] | drastically reduced | lost binding | strong positive | bound strongly | – | – |
| Brc1cc2c(N3CCNCC3)nccn2c1 [Compound 10, 7-Bromo-1-piperazin-1-yl-pyrrolo[1,2-a]pyrazine] | bound | bound | – | – | clear positive | nonspecific binding |
| CN(C)c1nc(N2CCCC2)nc2ccccc12 [Compound 12, N,N-Dimethyl-2-pyrrolidin-1-yl-quinazolin-4-amine] | reduced binding | bound | – | – | clear positive | – |
